Here are results for ten compounds from ChEMBL document CHEMBL1121378, “Lipophilic and hydrophilic esters of 4-acetyl-2-(2-hydroxyethyl)-5,6-bis(4-chlorophenyl)-2H-pyridazin-3-one as antihypertensive agents” (1980).

The subject of assay [1] is Rattus norvegicus. Put plainly: Antihypertensive activity in spontaneously hypertensive rats was measured as average blood pressure at 10 mg/kg, p.o. after 4 hours of postdose-1. Format: functional. The conditions noted are these: route oral. Put shortly:
(§1)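 SHR model with two successive doses, designated dose 1 and dose 2. Group-average blood pressure in mmHg was recorded before dosing and at 4 h and 24 h after each dose. The route is oral unless marked intra-arterial or subcutaneous. A table footnote marks doses that gave no significant lowering at 4 or 24 h postdose.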

Assay [2] concerns Rattus norvegicus. Put plainly: Antihypertensive activity in spontaneously hypertensive rats was measured as average blood pressure at 100 mg/kg, p.o. after 4 hours of postdose-2. Format: functional. Particulars: route oral. Put shortly: as §1
Assay [3] deals with Rattus norvegicus. Put plainly: Antihypertensive activity in spontaneously hypertensive rats was measured as average blood pressure at 10 mg/kg, p.o. after 4 hours of postdose-2. Format: functional. Particulars: route oral. Put shortly:
as §1

The subject of assay [4] is Rattus norvegicus. Put plainly: Antihypertensive activity in spontaneously hypertensive rats was measured as average blood pressure at 100 mg/kg, p.o. after 24 hours of postdose-2. Format: functional. The conditions noted are these: route oral. Put shortly:
as §1

The test system of assay [5] is Rattus norvegicus. Kind of assay: Antihypertensive activity in spontaneously hypertensive rats was measured as average blood pressure at 100 mg/kg, p.o. before predose. The conditions noted are these: route oral. Format: functional. Put shortly: as §1
The subject of assay [6] is Rattus norvegicus. Kind of assay: Antihypertensive activity in spontaneously hypertensive rats was measured as average blood pressure at 100 mg/kg, p.o. after 24 hours of postdose-1. The assay is classed as functional. Particulars: route oral. Put shortly:
as §1

Assay [7] concerns Rattus norvegicus. Kind of assay: Antihypertensive activity in spontaneously hypertensive rats was measured as average blood pressure at 100 mg/kg, p.o. after 4 hours of postdose-1. Particulars: route oral. Format: functional. Put shortly: as §1
The test system of assay [8] is Rattus norvegicus. Kind of assay: Antihypertensive activity in spontaneously hypertensive rats was measured as average blood pressure at 30 mg/kg, p.o. after 4 hours of postdose-2. The conditions noted are these: route oral. The assay is classed as functional. Put shortly:
as §1

Assay [9] has as its system Rattus norvegicus. Kind of assay: Antihypertensive activity in spontaneously hypertensive rats was measured as average blood pressure at 10 mg/kg, p.o. after 24 hours of postdose-1. Format: functional. Particulars: route oral. The essentials: as §1
The test system of assay [10] is Rattus norvegicus. Put plainly: Antihypertensive activity in spontaneously hypertensive rats was measured as average blood pressure at 10 mg/kg, p.o. after 24 hours of postdose-2. Format: functional. Particulars: route oral. The essentials: as §1
The subject of assay [11] is Rattus norvegicus. Kind of assay: Antihypertensive activity in spontaneously hypertensive rats was measured as average blood pressure at 30 mg/kg, po after 24 hours of postdose-2. The assay is classed as functional. The essentials:
as §1

The subject of assay [12] is Rattus norvegicus. Kind of assay: Antihypertensive activity in spontaneously hypertensive rats was measured as average blood pressure at 30 mg/kg, p.o. after 24 hours of postdose-1. Format: functional. Particulars: route oral. Put shortly: as §1
The test system of assay [13] is Rattus norvegicus. Put plainly: Antihypertensive activity in spontaneously hypertensive rats was measured as average blood pressure at 10 mg/kg, p.o. before predose. Particulars: route oral. The assay is classed as functional. Put shortly:
as §1

In assay [14] the test system is Rattus norvegicus. Kind of assay: Antihypertensive activity in spontaneously hypertensive rats was measured as average blood pressure at 30 mg/kg, po before predose. The assay is classed as functional. The essentials: as §1
Assay [15] relates to Rattus norvegicus. Kind of assay: Antihypertensive activity in spontaneously hypertensive rats was measured as average blood pressure at 30 mg/kg, p.o. after 4 hours of postdose-1. Format: functional. The conditions noted are these: route oral. Put shortly:
as §1

In assay [16] the test system is Rattus norvegicus. Kind of assay: Antihypertensive activity in spontaneously hypertensive rats was measured as average blood pressure at 13 mg/kg, p.o. after 4 hours of postdose-1. Particulars: route oral. Format: functional. Put shortly: as §1
The subject of assay [17] is Rattus norvegicus. Put plainly: Antihypertensive activity in spontaneously hypertensive rats was measured as average blood pressure at 13 mg/kg, po after 24 hours of postdose-1. The assay is classed as functional. Put shortly:
as §1

Assay [18] concerns Rattus norvegicus. Kind of assay: Antihypertensive activity in spontaneously hypertensive rats was measured as average blood pressure at 13 mg/kg, p.o. before predose. The assay is classed as functional. Particulars: route oral. The essentials:
as §1

Assay [19] has as its system Rattus norvegicus. Put plainly: Antihypertensive activity in spontaneously hypertensive rats was measured as average blood pressure at 13 mg/kg, p.o. after 24 hours of postdose-2. The assay is classed as functional. Particulars: route oral. The essentials: as §1
Assay [20] relates to Rattus norvegicus. Put plainly: Antihypertensive activity in spontaneously hypertensive rats was measured as average blood pressure at 13 mg/kg, p.o. after 4 hours of postdose-2. The assay is classed as functional. Particulars: route oral. The essentials: as §1
The subject of assay [21] is Rattus norvegicus. Put plainly: Antihypertensive activity in spontaneously hypertensive rats was measured as average blood pressure at 15 mg/kg, ia after 4 hours of postdose-1. The assay is classed as functional. Particulars: route intra-arterial. Put shortly: as §1
Assay [22] relates to Rattus norvegicus. Put plainly: Antihypertensive activity in spontaneously hypertensive rats was measured as average blood pressure at 15 mg/kg, sc after 4 hours of postdose-2. Format: functional. The conditions noted are these: route subcutaneous. Put shortly: as §1
Assay [23] concerns Rattus norvegicus. Kind of assay: Antihypertensive activity in spontaneously hypertensive rats was measured as average blood pressure at 15 mg/kg, sc before predose subcutaneous. Format: functional. The essentials:
as §1

The test system of assay [24] is Rattus norvegicus. Put plainly: Antihypertensive activity in spontaneously hypertensive rats was measured as average blood pressure at 15 mg/kg, ia before predose intra arterial. Format: functional, Artery. The essentials:
as §1

Assay [25] relates to Rattus norvegicus. Put plainly: Antihypertensive activity in spontaneously hypertensive rats was measured as average blood pressure at 15 mg/kg, sc after 24 hours of postdose-1. The assay is classed as functional. Particulars: route subcutaneous. The essentials:
as §1

The test system of assay [26] is Rattus norvegicus. Kind of assay: Antihypertensive activity in spontaneously hypertensive rats was measured as average blood pressure at 15 mg/kg, ia after 4 hours of postdose-2. Format: functional. Particulars: route intra-arterial. Put shortly:
as §1

Assay [27] relates to Rattus norvegicus. Kind of assay: Antihypertensive activity in spontaneously hypertensive rats was measured as average blood pressure at 15 mg/kg, sc after 4 hours of postdose-1. Format: functional. The conditions noted are these: route subcutaneous. The essentials: as §1
In assay [28] the test system is Rattus norvegicus. Kind of assay: Antihypertensive activity in spontaneously hypertensive rats was measured as average blood pressure at 15 mg/kg, sc after 24 hours of postdose-2. Format: functional. The conditions noted are these: route subcutaneous. Put shortly: as §1
The test system of assay [29] is Rattus norvegicus. Kind of assay: Antihypertensive activity in spontaneously hypertensive rats was measured as average blood pressure at 15 mg/kg, ia after 24 hours of postdose-1. Format: functional. Particulars: route intra-arterial. Put shortly: as §1
The subject of assay [30] is Rattus norvegicus. Kind of assay: Antihypertensive activity in spontaneously hypertensive rats was measured as average blood pressure at 15 mg/kg, po after 24 hours of postdose-1; No significant lowering of blood pressure. Format: functional, organism-based. Also noted: dose 15 mg/kg. Put shortly: as §1
Assay [31] deals with Rattus norvegicus. Kind of assay: Antihypertensive activity in spontaneously hypertensive rats was measured as average blood pressure at 15 mg/kg, p.o. after 4 hours of postdose-1; No significant lowering of blood pressure. The assay is classed as functional, organism-based. Also noted: dose 15 mg/kg. Put shortly: as §1
In assay [32] the test system is Rattus norvegicus. Put plainly: Antihypertensive activity in spontaneously hypertensive rats was measured as average blood pressure at 100 mg/kg, po after 4 hours of postdose-1; No significant lowering of blood pressure. On the set-up: dose 100 mg/kg. Format: functional, organism-based. The essentials: as §1
Assay [33] relates to Rattus norvegicus. Kind of assay: Antihypertensive activity in spontaneously hypertensive rats was measured as average blood pressure at 100 mg/kg, p.o. after 24 hours of postdose-1; No significant lowering of blood pressure. The assay is classed as functional, organism-based. On the set-up: dose 100 mg/kg. The essentials: as §1
Assay [34] deals with Rattus norvegicus. Put plainly: Antihypertensive activity in spontaneously hypertensive rats was measured as average blood pressure at 50 mg/kg, p.o. after 4 hours of postdose-1. Particulars: route oral. Format: functional. Put shortly: (§2)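 Spontaneously hypertensive rats dosed orally twice. Average blood pressure (mmHg) recorded before dosing and at 4 h and 24 h after the first dose and after the second dose. Postdose values checked for significant lowering against predose.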

The test system of assay [35] is Rattus norvegicus. Put plainly: Antihypertensive activity in spontaneously hypertensive rats was measured as average blood pressure at 50 mg/kg, p.o. before predose. Format: functional. The conditions noted are these: route oral. The essentials:
as §2

Assay [36] deals with Rattus norvegicus. Kind of assay: Antihypertensive activity in spontaneously hypertensive rats was measured as average blood pressure at 50 mg/kg, p.o. after 24 hours of postdose-1. The assay is classed as functional. Particulars: route oral. Put shortly: as §2
Assay [37] has as its system Rattus norvegicus. Put plainly: Antihypertensive activity in spontaneously hypertensive rats was measured as average blood pressure at 50 mg/kg, p.o. after 24 hours of postdose-2. Particulars: route oral. The assay is classed as functional. Put shortly: as §2
For assay [38], the system named is Rattus norvegicus. Kind of assay: Antihypertensive activity in spontaneously hypertensive rats was measured as average blood pressure at 50 mg/kg, po after 4 hours of postdose-2. Format: functional. The essentials:
as §2

Take `CC(=O)OCCn1nc(-c2ccc(Cl)cc2)c(-c2ccc(Cl)cc2)c(C(C)=O)c1=O`: the BP in assay [1] worked out at 162 mmHg; in assay [2], 122 mmHg; in assay [3], 149 mmHg; in [4], 143 mmHg; in assay [5], 182 mmHg; in assay [6] it was 132 mmHg. Besides, the BP is 150 mmHg in [7]; 140 mmHg in [8]; 181 mmHg in assay [9]; 176 mmHg in assay [10]; 152 mmHg in assay [11]; 165 mmHg in assay [12]. The BP in assay [13] and in assay [14] was 183 mmHg throughout.

Consider `CC(=O)c1c(-c2ccc(Cl)cc2)c(-c2ccc(Cl)cc2)nn(CCO)c1=O`, for which the BP in [15] came out at 200 mmHg; in assay [2], 174 mmHg; in assay [4], 193 mmHg; in [5], 218 mmHg; in [6], 185 mmHg; in assay [7], 173 mmHg. Moreover, the BP in [8] came to 164 mmHg; in assay [11] it was 206 mmHg; in assay [12], 192 mmHg; in [14] it was 213 mmHg.

As for `CC(=O)c1c(-c2ccc(Cl)cc2)c(-c2ccc(Cl)cc2)nn(CCOC(=O)CCN)c1=O.Cl`, the BP in assay [16] is 210 mmHg; in assay [17], 215 mmHg; in assay [18] it was 215 mmHg; in assay [19] it was 209 mmHg; in assay [20] it was 195 mmHg.

As to `CC(=O)c1c(-c2ccc(Cl)cc2)c(-c2ccc(Cl)cc2)nn(CCOC(=O)Cc2ccccc2)c1=O`, the BP in [15] amounted to 165 mmHg; in [8], 146 mmHg; in [11] it was 127 mmHg; in [12] it was 154 mmHg; in assay [14] it was 174 mmHg.

With `CC(=O)c1c(-c2ccc(Cl)cc2)c(-c2ccc(Cl)cc2)nn(CCOC(=O)C(N)CCCCN)c1=O.Cl.Cl` (configuration not stated), the BP amounted to 183 mmHg in assay [21]; 166 mmHg in [22]; 181 mmHg in assay [23]; 199 mmHg in assay [24]; 171 mmHg in assay [25]; 171 mmHg in assay [26]. For the same compound, the results for the BP in assay [27], in assay [28] and in assay [29] were 169 mmHg, 185 mmHg and 159 mmHg, respectively.

`CC(=O)c1c(-c2ccc(Cl)cc2)c(-c2ccc(Cl)cc2)nn(CCOC(=O)C(N)Cc2ccccc2)c1=O` (configuration not stated): the BP result in [30] and in assay [31] was “Not significant” each time.

`CC(=O)c1c(-c2ccc(Cl)cc2)c(-c2ccc(Cl)cc2)nn(CCOC(=O)C(Cc2ccccc2)NC(=O)OCc2ccccc2)c1=O` (configuration not stated): the BP entry in assay [32] and in [33] was “Not significant” in each case.

On to `N=C(N)NCCN1CCCCCCC1` [GUANETHIDINE], for which the BP in [34] was 154 mmHg; in assay [35], 187 mmHg; in assay [36], 166 mmHg; in [37] it was 186 mmHg; in assay [38], 138 mmHg.

Take `Br.CC(=O)c1c(-c2ccc(Cl)cc2)c(-c2ccc(Cl)cc2)nn(CCOC(=O)CN)c1=O`: the BP in assay [16] came out at 177 mmHg; in assay [17], 154 mmHg; in assay [18] it was 182 mmHg; in assay [19], 170 mmHg; in [20], 145 mmHg.

On to `CC(=O)c1c(-c2ccc(Cl)cc2)c(-c2ccc(Cl)cc2)nn(CCOC(=O)c2ccccc2)c1=O`, for which the BP in assay [15] is recorded as 116 mmHg; in [8], 136 mmHg; in assay [11] it was 130 mmHg; in [12], 139 mmHg; in [14], 173 mmHg.
